In data set [1] the test system is Klebsiella pneumoniae. Nature of the data set: Antibacterial activity against Klebsiella pneumoniae B9 assessed as inhibition of bacterial growth incubated for 16 hrs by broth microdilution method. The data set is classed as functional. Summed up:
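Broth microdilution in CAMHB. Six-hour culture diluted to 5×10^5 CFU/mL, compound added from DMSO stock, two-fold serial dilution. MIC is the lowest concentration giving 90% growth inhibition versus untreated wells. Run in duplicate, repeated at least twice.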
(In broth dilution the organism is exposed to a series of concentrations in liquid medium.)

The test system of data set [2] is Klebsiella pneumoniae. Put plainly: Potentiation of colistin-induced antibacterial activity against colistin resistant Klebsiella pneumoniae B9 assessed as colistin MIC at 5 uM incubated for 16 hrs by broth microdilution method. Type of data set: functional. An outline of the steps:
(§1)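 Bacteria grown 6 h in CAMHB, diluted to 5×10^5 CFU/mL. Fixed adjuvant concentration added from DMSO stock; an undosed aliquot gives the colistin MIC alone. Colistin serially two-fold diluted in the compound-dosed suspension. MIC taken at 90% growth inhibition versus untreated wells. Fold change is colistin MIC alone over MIC with adjuvant. Duplicate, repeated at least twice.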

Data set [3] concerns Klebsiella pneumoniae. Put plainly: Potentiation of colistin-induced antibacterial activity against colistin-resistant Klebsiella pneumoniae B9 assessed as fold change in colistin MIC at 5 uM incubated for 16 hrs by broth microdilution method. The data set is classed as functional. An outline of the steps: as §1
In data set [4] the test system is Klebsiella pneumoniae. Put plainly: Potentiation of colistin-induced antibacterial activity against colistin-resistant Klebsiella pneumoniae B9 assessed as colistin MIC at 3 uM incubated for 16 hrs by broth microdilution method. The data set is classed as functional. An outline of the steps:
as §1

Data set [5] deals with Klebsiella pneumoniae. Nature of the data set: Potentiation of colistin-induced antibacterial activity against colistin-resistant Klebsiella pneumoniae B9 assessed as fold change in colistin MIC at 3 uM incubated for 16 hrs by broth microdilution method. The data set is classed as functional. Summed up: as §1
The subject of data set [6] is Klebsiella pneumoniae. Nature of the data set: Potentiation of colistin-induced antibacterial activity against colistin-resistant Klebsiella pneumoniae B9 assessed as colistin MIC at 1 uM incubated for 16 hrs by broth microdilution method. Type of data set: functional. An outline of the steps: as §1
Data set [7] concerns Klebsiella pneumoniae. Nature of the data set: Potentiation of colistin-induced antibacterial activity against colistin-resistant Klebsiella pneumoniae B9 assessed as fold change in colistin MIC at 1 uM incubated for 16 hrs by broth microdilution method. Type of data set: functional. Summed up:
as §1

The test system of data set [8] is Klebsiella pneumoniae. Nature of the data set: Potentiation of colistin-induced antibacterial activity against colistin resistant Klebsiella pneumoniae C3 assessed as colistin MIC at 5 uM incubated for 16 hrs by broth microdilution method. The data set is classed as functional. An outline of the steps: as §1
For data set [9], the system named is Klebsiella pneumoniae. Nature of the data set: Potentiation of colistin-induced antibacterial activity against colistin resistant Klebsiella pneumoniae F9 assessed as colistin MIC at 5 uM incubated for 16 hrs by broth microdilution method. The data set is classed as functional. Summed up: as §1
In data set [10] the test system is Klebsiella pneumoniae. Nature of the data set: Potentiation of colistin-induced antibacterial activity against colistin resistant Klebsiella pneumoniae I2 assessed as colistin MIC at 5 uM incubated for 16 hrs by broth microdilution method. The data set is classed as functional. An outline of the steps: as §1
Data set [11] has as its system Klebsiella pneumoniae. Put plainly: Potentiation of colistin-induced antibacterial activity against colistin resistant Klebsiella pneumoniae F2210291 harbouring mcr-1 gene assessed as colistin MIC at 5 uM incubated for 16 hrs by broth microdilution method. The data set is classed as functional. Summed up:
as §1

For data set [12], the system named is Acinetobacter baumannii. Put plainly: Antimicrobial activity against colistin resistant Acinetobacter baumannii 3941 assessed as inhibition of microbial growth incubated for 16 hrs by broth microdilution method. The data set is classed as functional, organism-based. Summed up:
(§2)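 Bacteria grown 6 h in cation-adjusted Mueller Hinton broth (CAMHB), subcultured to 5×10^5 CFU/mL. Compound added from DMSO stock and serially two-fold diluted in the culture. Incubated stationary at 37 °C for 16 h. MIC taken as the lowest concentration giving 90% growth inhibition versus untreated wells. Duplicate, repeated at least twice.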

Data set [13] has as its system Escherichia coli. Nature of the data set: Antimicrobial activity against colistin resistant Escherichia coli 25922 harbouring mcr-1 gene assessed as inhibition of microbial growth incubated for 16 hrs by broth microdilution method. Type of data set: functional, organism-based. Summed up: as §2
In data set [14] the test system is Pseudomonas aeruginosa. Nature of the data set: Antimicrobial activity against colistin resistant Pseudomonas aeruginosa TRPA 162 assessed as inhibition of microbial growth incubated for 16 hrs by broth microdilution method. Type of data set: functional, organism-based. An outline of the steps:
as §2

Data set [15] deals with Acinetobacter baumannii. Nature of the data set: Potentiation of colistin-induced antimicrobial activity against colistin resistant Acinetobacter baumannii 3941 assessed as assessed as colistin MIC at 5 uM incubated for 16 hrs by broth microdilution method. Type of data set: functional. An outline of the steps: as §1
The subject of data set [16] is Pseudomonas aeruginosa. Nature of the data set: Potentiation of colistin-induced antimicrobial activity against colistin-resistant Pseudomonas aeruginosa TRPA 162 assessed as colistin MIC at 5 uM incubated for 16 hrs by broth microdilution method. Type of data set: functional. An outline of the steps: as §1
Data set [17] has as its system Escherichia coli. Put plainly: Potentiation of colistin-induced antimicrobial activity against colistin resistant Escherichia coli 25922 harbouring mcr-1 gene assessed as colistin MIC at 5 uM incubated for 16 hrs by broth microdilution method. Type of data set: functional. Summed up:
as §1

Data set [18] has as its system Klebsiella pneumoniae. Nature of the data set: Antibacterial activity against Klebsiella pneumoniae B9 assessed as inhibition of bacterial growth at 5 uM measured upto 24 hrs by time-kill assay. Type of data set: functional, organism-based. An outline of the steps:
(§3)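 Overnight CAMHB culture subcultured to 5×10^5 CFU/mL in fresh CAMHB, split into 4 mL aliquots. Dosed with carrier only, adjuvant, colistin, or adjuvant plus colistin. Shaken at 37 °C. At 2, 4, 6, 8 and 24 h, 100 µL sampled, ten-fold serially diluted in CAMHB up to 7 times, plated on LB Lennox agar, incubated overnight at 37 °C, colonies counted.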

The test system of data set [19] is Klebsiella pneumoniae. Put plainly: Synergistic antibacterial activity against Klebsiella pneumoniae B9 assessed as reduction in colony forming unit measured per ml at 5 uM measured after 8 hrs in the presence of 0.5 ug/ml of colistin by time-kill assay. The data set is classed as functional. An outline of the steps: as §3
In data set [20] the test system is Klebsiella pneumoniae. Put plainly: Synergistic antibacterial activity against Klebsiella pneumoniae B9 assessed as reduction in colony forming unit measured per ml at 5 uM measured after 2 hrs in the presence of 2 ug/ml of colistin by time-kill assay. Type of data set: functional. An outline of the steps: as §3
Data set [21] concerns Klebsiella pneumoniae. Nature of the data set: Synergistic antibacterial activity against Klebsiella pneumoniae B9 assessed as reduction in colony forming unit measured per ml at 5 uM measured after 24 hrs in the presence of 2 ug/ml of colistin by time-kill assay. Type of data set: functional. Summed up:
as §3

For data set [22], the system named is Klebsiella pneumoniae. Nature of the data set: Synergistic antibacterial activity against Klebsiella pneumoniae B9 assessed as reduction in colony forming unit at 5 uM measured at 6 to 24 hrs in the presence of 4 ug/ml of colistin by time-kill assay. Conditions: time 6-24 hrs. The data set is classed as functional, organism-based. Summed up:
as §3

The nature of data set [23]: Hemolytic activity in sheep RBC assessed as hemolysis upto 400 uM incubated for 1 hrs by UV-Vis spectrophotometric analysis. Type of data set: toxicity, cell-based, Ovis aries. To be noted: erythrocyte. Summed up:
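Defibrinated sheep blood cells washed three times in PBS by centrifugation (10 min, 10,000 rpm), resuspended in 10 mL PBS, compound added. PBS served as 0% lysis and 1% Triton X-100 as 100% lysis. Shaken at 200 rpm, 37 °C, 1 h, then centrifuged. Supernatant diluted 40-fold in water, absorbance read at 540 nm.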

In data set [24] the test system is Klebsiella pneumoniae. Nature of the data set: Induction of drug resistance in colistin-resistant Klebsiella pneumoniae B9 assessed as lipid A modification of LPS at 5 uM incubated for 8 hrs by MALDI-TOF analysis. The data set is classed as functional, organism-based. An outline of the steps: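 K. pneumoniae B9 grown 18 h at 37 °C in CAMHB, subcultured to 1×10^6 CFU in 120 mL CAMHB. Left untreated or dosed at 5 μM for 8 h, in duplicate. Cells pelleted, washed with endotoxin-free water, and extracted on-plate with 70% citric acid at 110 °C for 30 min. Norharmane matrix applied, then MALDI-TOF in negative ion mode.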

The test system of data set [25] is Klebsiella pneumoniae. Nature of the data set: Antibacterial activity against colistin resistant Klebsiella pneumoniae C3 assessed as inhibition of bacterial growth incubated for 16 hrs by broth microdilution method. The data set is classed as functional, organism-based. An outline of the steps: as §2
Data set [26] has as its system Klebsiella pneumoniae. Nature of the data set: Antibacterial activity against colistin resistant Klebsiella pneumoniae F9 assessed as inhibition of bacterial growth incubated for 16 hrs by broth microdilution method. The data set is classed as functional, organism-based. An outline of the steps: as §2
Data set [27] concerns Klebsiella pneumoniae. Nature of the data set: Antibacterial activity against colistin resistant Klebsiella pneumoniae I2 assessed as inhibition of bacterial growth incubated for 16 hrs by broth microdilution method. The data set is classed as functional, organism-based. An outline of the steps: as §2
Data set [28] deals with Klebsiella pneumoniae. Nature of the data set: Antibacterial activity against colistin resistant Klebsiella pneumoniae F2210291 harbouring mcr-1 gene assessed as inhibition of bacterial growth incubated for 16 hrs by broth microdilution method. Type of data set: functional, organism-based. An outline of the steps: as §2

Two compounds from ChEMBL document CHEMBL5230178, “6-Bromoindirubin-3'-oxime derivatives are highly active colistin adjuvants against Klebsiella pneumoniae” (RSC Med Chem, 2023) can be followed below.

Calls of active or inactive are those of the source. A value given as a limit tells only on which side of the number the result lay.

For the compound `O=C1Nc2cc(Br)ccc2/C1=C1/Nc2cc(Cl)ccc2/C1=N\O`, the MIC in data set [1] was over 200 µM; in data set [2], 0.5 µg/mL; in data set [4], 1 µg/mL; in [6], 16 µg/mL; in [8] it was 1 µg/mL; in data set [9], 2 µg/mL. The MIC was 2 µg/mL in data set [10]; 1 µg/mL in [11]; over 16 µg/mL in [15]; over 16 µg/mL in data set [16]; 2 µg/mL in data set [17]. The “fold change (FC)” value in [3] turned out to be 1024; in [5], 256; in data set [7] it was 32. Besides, the result in data set [12], in data set [13], in data set [14], in data set [18] and in data set [24] was inactive. The “log(activity)” value is 1 in data set [19], 2 in data set [20] and 1 in data set [21]. Moreover, in [22], the outcome was Active. For the same compound, the Activity result in [23] was “Non-Toxic”.

As to COLISTIN, the minimal inhibitory concentration (MIC) is 512 µg/mL in data set [1]; 128 µg/mL in data set [25]; 256 µg/mL in data set [26]; 512 µg/mL in data set [27]; 16 µg/mL in data set [28]; 1020 µg/mL in [12]. Further, the MIC in [13] is 16 µg/mL; in data set [14], 1020 µg/mL.

Broadly, the MIC is the smallest concentration in the dilution series that meets the test's criterion for growth inhibition.
